Test results as given in PubChem BioAssay AID651869 (Broad Institute, 2012).

Test system: T. cruzi CAI/72 in BESM cells, trypomastigote emergence, microscopy
Assay: cidal versus static activity on T. cruzi, late-stage follow-up, mechanism study for T. cruzi inhibitor project, imaging, CAI/72 strain, BESM host cells, 29-day treatment, set 2 (AID 651869)
Conditions: hits give high values
In short: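 assay system = bovine embryo skeletal muscle (BESM) cells infected with Trypanosoma cruzi CAI/72 | incubation = 24 h post-infection wash, alternate-day dosing 29 days, 20-day washout | signal = daily light-microscopy scoring of trypomastigote emergence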

Compound	cidality slope score
C[C@@H]1CN([C@H](C)CO)C(=O)c2cccc(NC(=O)c3ccncc3)c2O[C@H]1CN(C)Cc1ccc(Oc2ccccc2)cc1	1100
C[C@H]1CN([C@@H](C)CO)C(=O)c2cccc(NC(=O)c3ccncc3)c2O[C@@H]1CN(C)Cc1ccc(Oc2ccccc2)cc1	1100
C[C@H]1CN([C@@H](C)CO)C(=O)c2cccc(NC(=O)c3ccncc3)c2O[C@H]1CN(C)Cc1ccc(Oc2ccccc2)cc1	1100
C[C@H](CO)N1C[C@H](C)[C@H](CN(C)Cc2ccc(Oc3ccccc3)cc2)Oc2c(NC(=O)c3ccncc3)cccc2C1=O	85
CC(C)N1C[C@@H](C)[C@H](CN(C)Cc2cccc(Oc3ccccc3)c2)Oc2c(NC(=O)c3ccncc3)cccc2C1=O	1100
C[C@@H]1CN([C@@H](C)CO)C(=O)c2cccc(NC(=O)c3ccncc3)c2O[C@H]1CN(C)Cc1ccc(Cl)cc1	7.6
O=C(Cn1ccnc1[N+](=O)[O-])NCc1ccccc1	12
C[C@@H]1CN([C@H](C)CO)C(=O)c2cccc(NC(=O)c3ccncc3)c2O[C@H]1CN(C)Cc1ccccc1	85
C[C@@H]1CN([C@@H](C)CO)C(=O)c2cccc(NC(=O)c3ccncc3)c2O[C@H]1CN(C)Cc1cccc(Cl)c1	75
C[C@@H]1CN([C@@H](C)CO)C(=O)c2cccc(NC(=O)c3ccncc3)c2O[C@H]1CN(C)Cc1ccc(Oc2ccccc2)cc1	1100
